Here are results for 2 molecules from paper PMC9929523 (International Journal for Parasitology: Drugs and Drug …, 2023).

Molecules are shown by their SMILES. Several values for one entry are separate records, joined by “and”; a condition that tells them apart may be missing. Equal values may be shown once. Read-outs that look alike come from different tables or passages of the source.

Series [1] relates to schistosomiasis. As to conditions: sub-Saharan Africa; ref Doenhoff et al., 2009; cited from earlier work.
Series [2] deals with S. mansoni. As to conditions: meta-analysis, S. mansoni infections; ref Zwang and Olliaro, 2014; cited from earlier work.
In series [3] the test system is S. haematobium. The note with it: meta-analysis, S. haematobium infections; ref Zwang and Olliaro, 2014; cited from earlier work.
The nature of series [4]: Clinical human OXA pharmacokinetics. It counts as in vivo. The note with it: 40 mg/kg dose, assuming dose proportionality.
The nature of series [5]: Tissue distribution in wild-type C57Bl/6J mice. It counts as in vivo, mouse. The note with it: 4-h time point, 100 mg/kg oral dose.
Series [6] is described as follows: Hepatic microsomal stability. It counts as in vitro ADME. As to conditions: mouse, liver microsomes, pH 7.4, intrinsic clearance, 1 μM OXA, 0.2 mg protein per ml. The method, boiled down: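 Test compound (1 μM) incubated with mouse hepatic microsomes at 1, 0.5 and 0.2 mg/mL in 100 mM potassium phosphate, pH 7.4. Samples filtered and analysed by LC-MS/MS. Log-transformed data gave half-life. CLint (μl/min/mg) = ln2 × incubation volume / (half-life × mg protein). Unbound CLint came from the y-intercept of microsomal concentration vs 1/CLint.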
Background: Liver microsomes are a subcellular fraction often used to study metabolism.

The nature of series [7]: Blood to plasma ratio, Rb. It counts as in vitro ADME. As to conditions: female, C57Bl/6J, mouse, fresh heparinized whole blood and fresh plasma. Put shortly:
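Heparinized whole blood from female C57Bl/6J mice and matching fresh plasma were each spiked from a 10 mM DMSO stock to a final 5 μM and held 30 min at 37 °C. Samples were spun at 8000×g for 3 min, extracted into ACN/MeOH with diclofenac internal standard, and measured by LC-MS/MS. Rb = concentration in directly spiked plasma / concentration in plasma from spiked blood.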

The nature of series [8]: Estimation of human hepatic inlet. It counts as in vivo.
Series [9] is described as follows: Estimation of mouse hepatic inlet.
The nature of series [10]: Mouse pharmacokinetics. It counts as in vivo.
The test system of series [11] is Schistosoma mansoni. Kind of series: S. mansoni killing in vitro. Type of series: cell-based. Put shortly:
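Hamster-derived adult male worms, 10 per well, in DMEM with 10% heat-inactivated FBS and antibiotic/antimycotic. Dosed within 2–4 h of harvest from 100X DMSO spikes: 0–143 μM, triplicate, 45 min at 37 °C, 5% CO2. Second set used 143 μM or DMSO for 15, 30 or 45 min. Worms washed thrice and cultured 14 days, medium changed every other day. Daily survival scored by motility, shedding, opacity and tegument blebbing; Kaplan-Meier curves.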

The conditions of series [12]: ref Daneshmend and Homeida, 1987, cited from earlier work.
Series [13] in a line: Formulation solubility. Type of series: physicochemical. Put shortly:
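The aim was an oral dosing vehicle. Co-solvent solutions (polyethylene glycol or ethanol) were checked for precipitation by diluting 1:10 into saline. A 10 mg/ml solution was prepared in 100 mM acetate buffer, pH 4.5.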

Series [14] has as its system P-gp efflux transporter. In words: Tissue distribution in P-gp knockout mice. Type of series: in vivo, mouse. The note with it: wild-type vs P-gp knockout mice, 4 h after 100 mg/kg oral dose.
The mark [15] stands for this setting: 100 mg/kg PO acetate buffer, WinNonlin one-compartment model.
The mark [16] stands for this setting: 100 mg/kg PO acetate buffer, method of residuals.
The mark [17] stands for this setting: female, C57Bl/6J, mouse, plasma, iv, 3 mg/kg.
The mark [18] stands for this setting: female, C57Bl/6J, mouse, plasma, po, 100 mg/kg, pH 4.5.
[19] abbreviates: patients n = 9, single oral dose 1000 mg.

Regarding `O=C(C1CCCCC1)N1CC(=O)N2CCc3ccccc3C2C1` (stereo not drawn) [praziquantel], the cure rates in series [1] is given as 60–90%. The cure rate is 76.7% in series [2] and 77.1% in [3].
Usually microsomal CLint stands for the capacity of the preparation to metabolise the compound, expressed as a volume cleared per time. A lower microsomal CLint goes with slow turnover. As usually defined, the AUC(0-inf) is the area under the concentration-time curve extrapolated to infinity. A high value points to high exposure. Usually Cmax stands for the maximum level reached in the sampled fluid or tissue. In general, Tmax refers to the time at which the peak concentration occurs. As usually defined, the clearance is a measure of how efficiently the substance is removed, as volume per time. Lower therefore signals a low capacity for elimination. The half-life is how long it takes for the measured level to halve. Lower therefore signals fast loss. Broadly, the CL/F is the apparent clearance, not corrected for the fraction that reaches the circulation. For orientation: bioavailability means the share of a dose that reaches the circulation, judged against a reference dose that is usually intravenous. Take `CC(C)NCC1CCc2cc(CO)c([N+](=O)[O-])cc2N1` (stereo not drawn) [OXA, oxamniquine]: in [4], the “expected maximal plasma levels” value lay in the range of 9 to 14 µM. Also, in series [5], the “bile concentration relative to liver tissue” value amounted to 15 fold. Besides, the microsomal CLint at 1 μM in series [6] was found to be 196 µL/min/mg. Further, the blood plasma ratio at 30 min, 5 μM in series [7] worked out at 1.6. Also, in series [8], the “rate of absorption in the human intestine” value is “approximately 2.5 % per minute”. In [9] (setting [15]), the “Inlet Concentration (portal)” value is 118 µM and 118 ± 10 µM; the “ka absorption rate constant” value was 0.043 min⁻¹. Besides, in series [9] (setting [16]), the “Inlet Concentration (portal)” value was 132 µM and 132 ± 11 µM; the “ka absorption rate constant” value was 0.049 min⁻¹. Further, the k el in series [9] (C57Bl/6J, mouse, in vivo, po, 100 mg/kg, ke elimination rate constant, 100 mg/kg PO acetate buffer, method of residuals) is 0.0002 s⁻¹. The “fraction orally absorbed (Fa x Fg)” value in series [9] (mouse, true value could range between 0.7 and 1) was 0.7. In [10] (100 mg/kg PO, 100 mM acetate buffer pH 4.5), this molecule yielded a Cl clearance of 159 ± 3 mL/min/kg. For the same molecule, in series [10] (setting [17]), the AUC(0-inf) is 1.1 µM·h, the Cmax was determined as 2.2 ± 0.1 µM, the time to peak (Tmax) was 5 min and the clearance came out at 157 ± 3 mL/min/kg. In addition, the half-life in series [10] (setting [17]) came to 51 ± 6 min. Further, in [10] (setting [18]), the area under the curve AUC(0-inf) was determined as 26.1 ± 1.7 µM·h, the apparent clearance CL/F came out at 230 ± 14 mL/min/kg, the maximum concentration (Cmax) is 11.8 ± 1.6 µM and the Tmax was 50 min. Moreover, in series [10] (setting [18]), the bioavailability was found to be 69.5 ± 5.3% and the half-life worked out at 58 ± 6 min. In [11] (35.75 μM and 14.3 μM, 45 min exposure, 14 days), the “worm killing at lower concentrations” value is “minimal worm killing”. For the same molecule, the worm survival result in series [11] (71.5 μM, 45 min exposure, 14 days) is “significantly reduced”. In addition, the worm survival result in [11] (143 μM, 45 min exposure, 14 days) is “significantly reduced”. Also, the worm killing in series [11] (143 μM, 45 min exposure, adult male worms, 14 days) was determined as 90%. Also, the “efficacy of worm killing with shorter exposure times” value in series [11] (143 μM, exposure 15 and 30 min) is on record as “maintained”. Besides, the peak plasma concentrations in series [12] (human, approximately 20 mg/kg oral dose) was 4 to 7 µM. Besides, in series [12] (setting [19]), the “AUC(0-∞)” value was 20.2 ± 4.9 µM·h, the highest concentration (Cmax) is 4.5 ± 0.9 µM, the T1/2 is given as 151 ± 23 min and the time of peak concentration (Tmax) is reported as 103 ± 12 min. Besides, the “solubility dependence on pH” value in series [13] is “increases at low pH”. In addition, the stable solution concentration in [13] (100 mM acetate buffer, pH 4.5) came out at 10 mg/mL. Also, in [14], the “impact of efflux transporter P-gp on tissue distribution” value is listed as “no indication that the efflux transporter P-gp impacts tissue distribution”.
